Results published in ChEMBL document CHEMBL4406803, “A- and D-Ring Structural Modifications of an Androsterone Derivative Inhibiting 17β-Hydroxysteroid Dehydrogenase Type 3: Chemical Synthesis and Structure-Activity Relationships” (J Med Chem, 2019).

Legend:
LAPC4 [1] = experiment: Androgenic activity in human LAPC4 cells expressing androgen receptor assessed as effect on cell proliferation at 1 uM supplemented with fresh medium containing compounds every 3 days for 7 days by MTS assay (reference value: 100%); type: ADME, cell-based; conditions: lapc4, 168 h
Summary of the method: (§1)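 Androgen-dependent LAPC-4 cells were seeded at 5,000 per well in IMDM with 5% dextran-coated charcoal-treated FBS and pre-incubated 24 h at 37 °C, 5% CO2. Compounds were added from DMSO stock at 0.1, 0.5 and 1.0 µM, with 0.05% DMSO in controls. Incubation lasted 7 days, with a medium change at day 3. Growth was read by MTS (4 h, 490 nm) as % of untreated control (100%), in triplicate.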

LAPC4 [2] = experiment: Androgenic activity in human LAPC4 cells expressing androgen receptor assessed as effect on cell proliferation at 0.5 uM supplemented with fresh medium containing compounds every 3 days for 7 days by MTS assay (reference value: 100%); type: ADME, cell-based; conditions: lapc4, 168 h; summary of the method: as §1
LAPC4 [3] = experiment: Androgenic activity in human LAPC4 cells expressing androgen receptor assessed as effect on cell proliferation at 0.1 uM supplemented with fresh medium containing compounds every 3 days for 7 days by MTS assay (reference value: 100%); type: ADME, cell-based; conditions: lapc4, 168 h; summary of the method: as §1
[4] = biological target: T1, 17-beta-hydroxysteroid dehydrogenase type 3 (Homo sapiens, UniProt P37058); experiment: Inhibition of 17beta-HSD3 (unknown origin) expressed in human LNCAP cells assessed as reduction in [14C]-testosterone formation from [14C]-4-androstene-3,17-dione measured after 1 hr; type: cell-based
T1 sequence (P37058 whole entry): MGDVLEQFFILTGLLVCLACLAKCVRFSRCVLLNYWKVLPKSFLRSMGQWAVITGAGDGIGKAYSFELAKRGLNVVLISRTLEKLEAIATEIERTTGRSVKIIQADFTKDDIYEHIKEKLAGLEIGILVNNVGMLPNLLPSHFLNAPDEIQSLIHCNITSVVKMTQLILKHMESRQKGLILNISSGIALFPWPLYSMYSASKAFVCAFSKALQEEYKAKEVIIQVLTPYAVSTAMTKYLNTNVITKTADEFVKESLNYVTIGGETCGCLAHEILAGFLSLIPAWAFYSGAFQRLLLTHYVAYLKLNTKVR
Summary of the method: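 Transfected LNCaP[17β-HSD3] cells were incubated 1 h with 15 nM [14C]-4-androstenedione and inhibitor at seven concentrations (0.001–5.0 µM; 0.05% DMSO). [14C]-T formation was measured by TLC and radioimaging. IC50 was obtained by curve fitting, averaging two independent experiments in triplicate.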

[5] = biological target: T2, 17-beta-hydroxysteroid dehydrogenase type 3 (Homo sapiens) (UniProt P37058); experiment: Inhibition of 17beta-HSD3 (unknown origin) expressed in human LNCAP cells assessed as reduction in [14C]-testosterone formation from [14C]-4-androstene-3,17-dione at 1 uM measured after 1 hr relative to control; type: cell-based
T2 sequence (whole entry): T1 sequence (P37058 whole entry)
Summary of the method: (§2)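 LNCaP cells stably transfected with 17β-HSD3 were plated at 10,000 per well in hygromycin-free medium and grown 2 days. They were then given 15 nM [14C]-4-androstenedione plus inhibitor at 0.1, 0.5 or 1.0 µM (0.05% DMSO final) for 1 h. Steroids were ether-extracted, separated by TLC and quantified by radioimaging. Results are % inhibition of conversion to T.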

[6] = biological target: T2, 17-beta-hydroxysteroid dehydrogenase type 3 (Homo sapiens); experiment: Inhibition of 17beta-HSD3 (unknown origin) expressed in human LNCAP cells assessed as reduction in [14C]-testosterone formation from [14C]-4-androstene-3,17-dione at 0.5 uM measured after 1 hr relative to control; type: cell-based; summary of the method: as §2
[7] = biological target: T2, 17-beta-hydroxysteroid dehydrogenase type 3 (Homo sapiens); experiment: Inhibition of 17beta-HSD3 (unknown origin) expressed in human LNCAP cells assessed as reduction in [14C]-testosterone formation from [14C]-4-androstene-3,17-dione at 0.1 uM measured after 1 hr relative to control; type: cell-based; summary of the method: as §2
LAPC4 [8] = experiment: Antiproliferative activity against human LAPC4 cells expressing androgen receptor assessed as inhibition of cell proliferation at 0.1 uM supplemented with fresh medium containing compounds every 3 days for 7 days by MTS assay relative to control; type: functional; summary of the method: as §1
PC-3 [9] = experiment: Antiproliferative activity against AR-deficient human PC3 cells assessed as reduction in cell proliferation at 0.5 uM measured after 3 days by MTS assay relative to control; type: functional; parameters: scale not given: the % may be the effect or the level left
Summary of the method: (§3)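 Androgen-independent PC-3 cells were plated at 3,000 per well in triplicate in RPMI-1640 with 10% FBS. Compounds were added at 0.1, 0.5 and 1.0 µM from DMSO stock, with 0.05% DMSO in controls, and incubated 3 days. Growth was read by MTS (4 h, 490 nm) and expressed as % of non-treated control (100%).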

LAPC4 [10] = experiment: Antiproliferative activity against human LAPC4 cells expressing androgen receptor assessed as inhibition of cell proliferation supplemented with fresh medium containing compounds every 3 days for 7 days by MTS assay; type: functional, cell-based; summary of the method: as §1
[11] = Plasma concentration in mouse at 25 mg/kg, sc administered as single dose measured after 3 hrs by LC-MS/MS analysis; type: ADME, organism-based
Summary of the method: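 Female mice were fasted 8 h, then given a single 25 mg/kg subcutaneous dose in 0.1 mL of 0.4% aqueous methylcellulose with 8% DMSO. At 3 h, blood was taken by cardiac puncture into K-EDTA tubes (3 mice per group). Plasma was extracted and analysed by LC-MS/MS against a plasma calibration curve.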

LAPC4 [12] = experiment: Antiproliferative activity against human LAPC4 cells expressing androgen receptor assessed as inhibition of cell proliferation at 0.5 uM supplemented with fresh medium containing compounds every 3 days for 7 days by MTS assay relative to control; type: functional; summary of the method: as §1
PC-3 [13] = experiment: Antiproliferative activity against AR-deficient human PC3 cells assessed as reduction in cell proliferation at 0.1 uM measured after 3 days by MTS assay relative to control; type: functional; parameters: scale not given: the % may be the effect or the level left; summary of the method: as §3
PC-3 [14] = experiment: Antiproliferative activity against AR-deficient human PC3 cells assessed as reduction in cell proliferation at 1 uM measured after 3 days by MTS assay relative to control; type: functional; parameters: scale not given: the % may be the effect or the level left; summary of the method: as §3
LAPC4 [15] = experiment: Antiproliferative activity against human LAPC4 cells expressing androgen receptor assessed as inhibition of cell proliferation at 1 uM supplemented with fresh medium containing compounds every 3 days for 7 days by MTS assay relative to control; type: functional; summary of the method: as §1
[16] = Stability of the compound in human liver S9 fraction at 10 uM measured after 1 hr by NADPH by HPLC-MS analysis; type: ADME, subcellular; conditions: s9, 1 h
Summary of the method: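 Substrate (10 µM) was incubated 1 h at 37 °C with 40 µg human liver S9 fraction in 50 mM Tris with 10 mM MgCl2, with or without 10 mM NADPH. The reaction was stopped with MeOH. Remaining parent was measured by HPLC-MS (UV 190 nm) as the AUC ratio with/without NADPH ×100. Values are the mean ± SD of four independent experiments.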

| SMILES | Activity (LAPC4 [1]) [%] | Activity (LAPC4 [2]) [%] | Activity (LAPC4 [3]) [%] | IC50 [4] [nM] | inhibition [5] [%] | inhibition [6] [%] | inhibition [7] [%] | inhibition (INH) (LAPC4 [8]) [%] | Activity (PC-3 [9]) [%] | inhibition (LAPC4 [10]) | concentration at 3 h [11] [ng/mL] | inhibition (INH) (LAPC4 [12]) [%] | Activity (PC-3 [13]) [%] | Activity (PC-3 [14]) [%] | inhibition (INH) (LAPC4 [15]) [%] | Stability [16] |
| --- | --- | --- | --- | --- | --- | --- | --- | --- | --- | --- | --- | --- | --- | --- | --- | --- |
| CC1CN(S(=O)(=O)c2ccccc2C(F)(F)F)C(C)CN1CC(O)c1ccc2c(c1)CC[C@@H]1[C@@H]2CC[C@]2(C)C(=O)CC[C@@H]12 (single isomer, unassigned; diastereomer A) [listing 1 of 2 here] | 81.9 | 94.9 | 115 | 140 |  |  |  |  |  |  |  |  |  |  |  |  |
| CC1CN(S(=O)(=O)c2ccccc2C(F)(F)F)C(C)CN1CC(O)c1ccc2c(c1)CC[C@@H]1[C@@H]2CC[C@]2(C)C(=O)CC[C@@H]12 (single isomer, unassigned; diastereomer A) [listing 2 of 2 here] |  |  |  |  | 98 | 95 | 50 |  |  |  |  |  |  |  |  |  |
| CC1CN(S(=O)(=O)c2ccccc2C(F)(F)F)C(C)CN1C[C@@]1(O)CC[C@@]2(C)[C@@H](CC[C@@H]3[C@@H]2CC[C@]2(C)/C(=N/O)CC[C@@H]32)C1 (some centres not stated) |  |  |  | 220 | 90 | 80 | 40 | -8 | 6 | Dose-dependent effect | 94.7 | 41 | 10 | 4 | 56 | Stable |
| CC1CN(S(=O)(=O)c2ccccc2C(F)(F)F)C(C)CN1C[C@@]1(O)CC[C@@]2(C)[C@@H](CC[C@@H]3[C@@H]2CC[C@@]2(C)[C@H]3CC[C@@]23CO3)C1 (some centres not stated) | 49.3 | 61.2 | 92.6 |  | 20 | 10 | 5 |  |  |  |  |  |  |  |  |  |
| CC1CN(S(=O)(=O)c2ccccc2C(F)(F)F)C(C)CN1C[C@@]1(O)CC[C@@]2(C)[C@@H](CC[C@@H]3[C@@H]2CC[C@]2(C)[C@@H](O)CC[C@@H]32)C1 (some centres not stated) | 31.3 | 88.1 | 116.4 | 190 | 94 | 78 | 38 |  |  |  |  |  |  |  |  |  |
| CC1CN(S(=O)(=O)c2ccccc2C(F)(F)F)C(C)CN1C[C@@]1(O)CC[C@@]2(C)[C@@H](CC[C@@H]3[C@@H]2CC[C@]2(C)[C@@H](O)[C@H](O)C[C@@H]32)C1 (some centres not stated) | 43.8 | 54.1 | 90.8 |  | 55 | 48 | 20 |  |  |  |  |  |  |  |  |  |
| CO[C@H]1CC[C@H]2[C@@H]3CC[C@H]4C[C@@](O)(CN5CC(C)N(S(=O)(=O)c6ccccc6C(F)(F)F)CC5C)CC[C@]4(C)[C@H]3CC[C@]12C (some centres not stated) |  |  |  |  | 30 | 18 | 10 |  |  |  |  |  |  |  |  |  |
| C#C[C@]1(O)CC[C@H]2[C@@H]3CC[C@H]4C[C@@](O)(CN5CC(C)N(S(=O)(=O)c6ccccc6C(F)(F)F)CC5C)CC[C@]4(C)[C@H]3CC[C@@]21C (some centres not stated) | 81.2 | 95.8 | 130.9 |  | 40 | 30 | 5 |  |  |  |  |  |  |  |  |  |
| CC1CN(S(=O)(=O)c2ccccc2C(F)(F)F)C(C)CN1C[C@@]1(O)CC[C@@]2(C)[C@@H](CC[C@@H]3[C@@H]2CC[C@]2(C)[C@@H](O)[C@H](F)C[C@@H]32)C1 (some centres not stated) | 142.4 | 149.7 | 153.6 |  | 70 | 58 | 12 |  |  |  |  |  |  |  |  |  |
| CC1CN(S(=O)(=O)c2ccccc2C(F)(F)F)C(C)CN1CC(O)c1ccc2c(c1)CC[C@@H]1[C@@H]2CC[C@]2(C)C(=O)CC[C@@H]12 (single isomer, unassigned; diastereomer B) |  |  |  |  | 100 | 98 | 84 |  |  | Dose-dependent effect |  |  |  |  |  |  |
| CC1CN(S(=O)(=O)c2ccccc2C(F)(F)F)C(C)CN1C[C@@]1(O)CC[C@@]2(C)[C@@H](CC[C@@H]3[C@@H]2CC[C@]2(C)C(=O)[C@H](F)C[C@@H]32)C1 (some centres not stated) | 126.6 | 134.2 | 147.7 | 200 | 90 | 75 | 22 |  |  |  |  |  |  |  |  | Stable |
| CC1CN(S(=O)(=O)c2ccccc2C(F)(F)F)C(C)CN1CC(F)c1ccc2c(c1)CC[C@@H]1[C@@H]2CC[C@]2(C)C(=O)CC[C@@H]12 (mixture of isomers) |  |  |  | 250 | 90 | 80 | 30 |  |  |  |  |  |  |  |  |  |
| CC(=O)[C@H]1CC[C@H]2[C@@H]3CC[C@H]4C[C@@](O)(CN5CC(C)N(S(=O)(=O)c6ccccc6C(F)(F)F)CC5C)CC[C@]4(C)[C@H]3CC[C@]12C (some centres not stated) | 27.1 | 26.4 | 45.9 | 2600 | 42 | 30 | 10 |  |  |  |  |  |  |  |  | Stable |
| CC1CN(S(=O)(=O)c2ccccc2C(F)(F)F)C(C)CN1C[C@@]1(O)CC[C@H]2[C@@H](CC[C@@H]3[C@@H]2CC[C@]2(C)C(=O)CC[C@@H]32)C1 (some centres not stated) | 63.1 | 66.3 | 92.8 | 220 | 94 | 82 | 20 |  |  |  |  |  |  |  |  | Unstable |
| CC1CN(S(=O)(=O)c2ccccc2C(F)(F)F)C(C)CN1C[C@@]1(O)CC[C@@]2(C)[C@@H](CC[C@@H]3[C@@H]2CC[C@]2(C)C(=O)[C@H](O)C[C@@H]32)C1 (some centres not stated) | 69.3 | 83.1 | 114 |  | 80 | 60 | 0 |  |  |  |  |  |  |  |  |  |
